PP5 primary: inhibitors of human protein phosphatase 5 (PP5); AID 1987; actives 0.18% (n = 320,000); inhibition, % at 6.7 µM; purified PP5c, OMFP substrate fluorescence;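 active = inhibition above the campaign's mean inhibition across all tested compounds plus 3 SD, cut at about 9.5% in these data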
ARFGAP1 inh: inhibitors of rat ARFGAP1; Q62848; actives 0.26% (n = 360,000); Arfgap1-stimulated ARF1 GTP hydrolysis, GDP FP detection; AID 651572; inhibition, % at 16.5 µM;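 active = inhibition above a per-plate limit, mean inhibition of low control wells plus 3 SD, cut at about 25% in these data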
Target sequence (Q62848 1-136 limits assumed): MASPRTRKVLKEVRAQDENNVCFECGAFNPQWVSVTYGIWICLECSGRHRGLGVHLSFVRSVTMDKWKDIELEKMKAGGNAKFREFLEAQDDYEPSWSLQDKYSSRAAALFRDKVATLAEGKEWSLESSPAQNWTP
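Replicates: Single well per compound | Assay system: Truncated rat Arfgap1 GAP domain | Control set: No-Arfgap1 wells (100%) versus DMSO full-reaction wells (0%) | Times: Enzyme reaction 120 min at 25 °C after 20 min preincubation | Reagent: Human ARF1(Δ1-17)-GTP substrate | Measured by: Tracer-displacement fluorescence polarization with EDTA stop, 620/688 nm | Measure: Percent inhibition of Arfgap1-stimulated GTP hydrolysis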
PKD1 kinase inh: PKD1 (human) kinase inhibition; Q15139; PKD1 kinase fluorescence polarization assay; inhibition, % (no concentration beside the values); actives 0.056% (n = 200,000); AID 797; in the data active = inhibition above about 50%
ASAP1 GAP inh: ASAP1 ArfGAP inhibition. inhibition, % at 16.5 µM. actives 0.19% (n = 360,000). ASAP1-stimulated ARF1 GTP hydrolysis, GDP FP detection. Q9ULH1. AID 624377; in the data active = inhibition above about 25%
Target sequence (Q9ULH1 325-724 limits assumed): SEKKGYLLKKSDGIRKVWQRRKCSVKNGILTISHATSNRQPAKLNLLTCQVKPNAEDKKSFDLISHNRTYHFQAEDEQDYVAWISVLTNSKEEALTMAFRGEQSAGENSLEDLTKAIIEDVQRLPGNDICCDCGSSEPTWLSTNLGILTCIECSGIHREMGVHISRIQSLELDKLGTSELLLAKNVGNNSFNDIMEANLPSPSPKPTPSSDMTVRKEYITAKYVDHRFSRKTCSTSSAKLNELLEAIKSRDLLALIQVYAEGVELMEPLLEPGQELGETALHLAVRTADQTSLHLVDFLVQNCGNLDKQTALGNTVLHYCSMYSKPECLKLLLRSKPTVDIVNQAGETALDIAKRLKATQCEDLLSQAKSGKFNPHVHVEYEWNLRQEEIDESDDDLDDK
PP5 inh confirm: PP5 (human) inhibition, confirmation; inhibition, % at 6.7 µM; shares compounds with PP5 primary; Purified PP5, fluorogenic phosphatase substrate, fluorescence; actives 22% (n = 460); in the data active = inhibition above about 9.5%
PP1 counter 3x: counter-screen for PP5 inhibitors: human PP1 phosphatase inhibition | inhibition, % at 6.7 µM | actives 4% (n = 460) | AID 2355 | shares compounds with PP5 primary | PP1 enzyme, fluorescent phosphatase substrate; in the data active = inhibition above about 16%
A number is an active result; . = inactive; / = no result given. An excerpt weighted towards active compounds, which were near 0.54% of everything screened.

SMILES	PP5 primary	ARFGAP1 inh	PKD1 kinase inh	ASAP1 GAP inh	PP5 inh confirm	PP1 counter 3x
CN1CCCC1(C)C(=O)Nc1ccc(-n2cccc2)cc1 (stereo unspecified)	/	.	/	.	/	/
CC1(C)Cc2c(sc(NC(=O)Nc3ccccc3)c2C(N)=O)CO1	10.9	.	/	.	.	.
COc1ccccc1-c1noc(-c2ccccc2C(=O)Nc2cccnc2)n1	10.3	.	.	.	.	.
O=C(NCc1ccccc1)C(c1ccc(-c2ccccc2)cc1)n1c(=O)c(-c2cc3ccccc3[nH]2)nc2ccccc21 (stereo unspecified)	/	.	/	.	/	/
N#CC1=C(N)NC(SCc2ccccc2)=C(C#N)C12CCCCC2	12.4	.	.	.	.	.
COc1cc(-c2cc(-c3ccc(O)cc3)nc(N)c2C#N)ccc1O	.	.	.	.	/	/
COC(=O)CCC(=O)OC1(C)C(=O)C=C2C=C(C3CC3)N(CC3CC3)C=C2C1=O (stereo unspecified)	11.8	.	/	.	37.2	.
CCCCOCCCNC(=O)C[C@@H]1C[C@@]2(C(=O)OC)CCCCC=C2N(Cc2ccco2)C1=O	/	.	/	.	/	/
OC[C@@H]1CN(Cc2cccc3ccccc23)C[C@H](n2cnc3c(NCc4ccco4)ncnc32)O1	/	.	/	.	/	/
Cc1ccc([N+](=O)[O-])cc1CN1CCN(c2ncc(Cc3ccccc3)cn2)CC1	/	.	/	.	/	/
Cn1nnnc1NCc1cccc(Cl)c1Cl	14.6	.	.	.	.	.
COC(=O)CCC(=O)OC1(C)C(=O)C=C2C=C(C3CC3)N(C3CCCCC3)C=C2C1=O (stereo unspecified)	.	.	/	.	/	/
Cc1ccccc1S(=O)(=O)N(CC(O)CN1C(=O)NC(C)(C)C1=O)c1ccccc1 (stereo unspecified)	10.2	.	/	.	.	.
Cc1csc(-c2nc3ccccc3n2C(C(=O)NC(C)(C)C)c2cc3ccccc3o2)c1 (stereo unspecified)	/	.	/	.	/	/
Cc1ccc(Sc2ccc(N)cn2)cc1	13.7	.	/	.	.	.
O=C(NCCc1ccccn1)c1cc(-c2cccc3ccccc23)nc2ccccc12	21.0	.	.	.	.	.
Cc1ccccc1CSc1nnc(-c2ccccn2)n1C	22.6	.	/	.	.	.
CN1c2ccsc2/C(=N/NC(=O)c2c(F)cccc2F)CS1(=O)=O	.	.	.	.	/	/
Cc1cccc(NC(=O)CNC(=O)[C@@H](Cc2ccccc2)NC(=O)[C@H]2O[C@@H](n3ccc(N)nc3=O)[C@H](O)[C@@H]2O)c1C	/	.	/	.	/	/
Cn1nnnc1NCc1c(F)cccc1Cl	.	.	.	.	/	/
CCCN(CCC)C(=O)CC(c1ccccc1)c1cc(Br)ccc1O (stereo unspecified)	11.5	.	.	.	.	.
CNC(=O)c1c(NC(=O)c2ccc(S(=O)(=O)N3CCCC3)cc2)sc2c1CCN(C(C)C)C2	.	.	/	.	/	/
COC(=O)CCC(=O)OC1(C)C(=O)C=C2C=C(C3CC3)N(Cc3ccccc3)C=C2C1=O (stereo unspecified)	.	.	/	.	/	/
CC1CC(C)CN(C(=O)COC(=O)c2cc3ccccc3oc2=O)C1 (stereo unspecified)	/	.	/	.	/	/
COC(=O)c1ccc2nc(-c3ccc(OC)c(OC)c3)c(Cc3cccc(F)c3)n2c1	/	.	/	.	/	/
SMILES	PP5 primary	ARFGAP1 inh	PKD1 kinase inh	ASAP1 GAP inh	PP5 inh confirm	PP1 counter 3x
ONC(=Nc1ccccc1Cl)c1ccccc1Cl	12.6	.	/	.	.	.
COc1ccc(C2=Nc3ccccc3N(C(=O)c3ccncc3)C2C(=O)NC(C)(C)C)cc1 (stereo unspecified)	/	.	/	.	/	/
CC1(C)CC(=O)C=C(NCCN2CCN(C(=O)Nc3ccc(Cl)c(Cl)c3)CC2)C1	.	.	.	.	/	/
N=c1c2c(-c3ccccc3)c(-c3ccccc3)oc2ncn1CCCN1CCOCC1	.	.	.	.	/	/
C=CCc1ccc(O)c(-c2cc(CC=C)ccc2O)c1	11.4	.	.	.	.	.
COc1cccc(CNS(=O)(=O)c2cc(Br)ccc2Br)c1OC	/	.	/	.	/	/
CC(C)C(=O)Nc1cccc(C(=O)Nc2ccccc2C(=O)O)c1	10.3	.	.	.	.	.
Cc1ccc(-c2cc(C(=O)NCCc3ccccn3)c3ccccc3n2)c(C)c1	.	.	.	.	/	/
CCOc1cc(-c2cc(-c3ccc(C)cc3)nc(N)c2C#N)ccc1O	9.7	.	.	.	.	.
CCOC(=O)c1cccc(NC(=O)CSc2nnc(COc3ccccc3)n2CC)c1	12.1	.	.	.	.	.
COc1ccc(C(C)C)cc1S(=O)(=O)N1CC(C)OC(C)C1 (stereo unspecified)	10.0	.	.	.	.	.
CC1(C)CN(CCc2ccccc2)C(=O)[C@H]1CC(=O)Nc1ccccc1	/	.	/	.	/	/
Cc1ccc([N+](=O)[O-])cc1-c1ccc(/C=N/NC(=O)CN2CCOCC2)o1	12.0	.	/	.	.	.
C[C@@H](NS(=O)(=O)c1c(F)cccc1F)c1ccccc1	/	.	/	.	/	/
Cc1ccc(C(=O)Oc2ccc(N3C(=O)CCC3=O)c(C)c2)cc1	.	.	.	.	/	/
COc1nnc(-c2ccc(N3CCOCC3)c(NC(C)=O)c2)c2ccccc12	.	.	.	.	/	/
C[C@@H]1CN([C@H](C)CO)C(=O)CCCn2cc(nn2)CO[C@H]1CN(C)S(=O)(=O)c1ccccc1	/	.	/	.	/	/
COc1ccc(N2C(=O)CC(NNc3nc4ccccc4s3)C2=O)cc1 (stereo unspecified)	12.0	.	/	.	.	.
O=C(N/N=C/c1ccccc1OC(F)F)NC1CCCCC1	10.9	.	/	.	.	.
N=c1c2c(-c3ccccc3)c(-c3ccccc3)oc2ncn1CCN1CCOCC1	10.8	.	.	.	.	.
Cc1ccc(NC(=O)OCCN2CCN(S(=O)(=O)c3ccc(C)cc3)CCC2=O)cc1	.	.	.	.	/	/
CCOc1cc2nc(-c3ccc(OC)c(OC)c3)nc(N3CC(C)OC(C)C3)c2cc1OC (stereo unspecified)	.	/	.	/	/	/
Nc1ncnc(Nc2ccc(F)cc2)n1	.	.	.	.	/	/
CC(=O)C1=C(C)NC(=S)NC1c1ccccc1 (stereo unspecified)	/	.	/	.	/	/
O=C(Nc1cccc2c1CCCC2)c1cc(C2CCCCN2C(=O)CCCc2ccccc2)on1 (stereo unspecified)	/	.	/	.	/	/
SMILES	PP5 primary	ARFGAP1 inh	PKD1 kinase inh	ASAP1 GAP inh	PP5 inh confirm	PP1 counter 3x
COc1ccc2occ(C(=O)c3coc4ccc(O)c(CN(C)C)c34)c2c1	10.8	.	.	.	.	.
O=C(OCC(=O)N1CCN(S(=O)(=O)c2ccccc2)CC1)C1CCC1	/	.	/	.	/	/
Cc1ccc2c(c1)C1(SC(C)C(=O)N1c1ccc(Cl)cc1)C(=O)N2 (stereo unspecified)	/	.	/	.	/	/
O=C(O)c1nnn(-c2cc(C(F)(F)F)cc(C(F)(F)F)c2)c1-c1ccccc1	19.9	.	/	.	.	.
COC(=O)CCC(=O)OC1(C)C(=O)C=C2C=C(C3CC3)N(C3CCCC3)C=C2C1=O (stereo unspecified)	11.5	.	/	.	31.7	.
CCOC(=O)c1c(-c2cccc3ccccc23)csc1NC(=O)C1C2CCC(O2)C1C(=O)O (stereo unspecified)	10.8	.	.	.	.	.
Cc1cc(OCC(=O)c2ccc(Br)cc2)ccc1N1C(=O)CCC1=O	12.8	.	.	.	.	.
CN(C)S(=O)(=O)c1ccc(NC(=O)c2cc3ccccc3o2)cc1	10.2	.	.	.	.	.
